One assay deals with A-431. As to the kind of experiment: Antiproliferative activity against human A431 cells after 48 to 72 hrs by MTT assay. Type of assay: functional, cell-based. The essentials: (§1)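 MTT assay read 48 and 72 h after compound addition. Cell lines grown in DMEM with 10% heat-inactivated FCS, 2 mM L-glutamine, 1 mM sodium pyruvate; GBM stem cells grown as nonadherent neurospheres. IC50 by Hill equation fit; ≥3 independent experiments, each point repeated six times.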
On the technique in general: Formazan colour is commonly taken as a measure of viable cells.

A further assay deals with DU-145. As to the kind of experiment: Antiproliferative activity against human DU145 cells after 48 to 72 hrs by MTT assay. The assay is classed as functional, cell-based. The method, boiled down:
as §1

For another assay, the system named is MDA-MB-231. As to the kind of experiment: Antiproliferative activity against human MDA-MB-231 cells after 48 to 72 hrs by MTT assay. The assay is classed as functional, cell-based. The method, boiled down:
as §1

Assay [1] in a line: Antiproliferative activity against human Caco2 cells after 48 to 72 hrs by MTT assay. The assay is classed as functional, cell-based. Conditions: Caco-2. The method, boiled down: as §1
A short description of assay [2]: Antiproliferative activity against human HuH7 cells after 48 to 72 hrs by MTT assay. To be noted: Huh-7. Type of assay: functional, cell-based. The method, boiled down:
as §1

A short description of assay [3]: Antiproliferative activity against mouse B16F10 cells after 48 to 72 hrs by MTT assay. The assay is classed as functional, cell-based. To be noted: B16-F10. The essentials: as §1
The test system of the next assay is SNB-75. As to the kind of experiment: Antiproliferative activity against human SNB75 cells after 48 to 72 hrs by MTT assay. The assay is classed as functional, cell-based. The essentials:
as §1

A further assay concerns MDA-MB-435. As to the kind of experiment: Antiproliferative activity against human MDA-MB-435 cells after 48 to 72 hrs by MTT assay. The assay is classed as functional, cell-based. The essentials:
as §1

A short description of assay [4]: Antiproliferative activity against human Gli4F11 cells after 48 to 72 hrs by MTT assay.
The nature of assay [5]: Antiproliferative activity against human Gli7 cells after 48 to 72 hrs by MTT assay. The assay is classed as functional, cell-based. The essentials:
as §1

Another assay concerns C6. As to the kind of experiment: Antiproliferative activity against rat C6 cells after 48 to 72 hrs by MTT assay. Type of assay: functional, cell-based. The method, boiled down:
as §1

Molecules are shown by their SMILES.

Regarding `CC1(C)O[C@H]2[C@@H]([C@H]3COC(C)(C)O3)O[P@](=O)(c3ccccc3)[C@@H](O)[C@H]2O1`, the 50% inhibitory concentration (IC50) (as a rule, the concentration that inhibits the measured activity by half) is 1.11 µM in the assay with A-431; over 100 µM with DU-145; 9.37 µM in the assay on MDA-MB-231; over 100 µM in assay [1]; over 100 µM in assay [2]; 9.95 µM in assay [3]. The concentration for half-maximal inhibition (IC50) came out at 14.3 µM with SNB-75; 16.6 µM in the assay with MDA-MB-435; 38.4 µM in [4]; 3.16 µM in assay [5]; 0.5 µM with C6.
As to `CC1(C)O[C@H]2[C@@H]([C@H]3COC(C)(C)O3)O[P@@](=O)(c3ccccc3)[C@@H](O)[C@H]2O1`, the half-inhibitory concentration (IC50) is 0.98 µM in the assay with A-431; over 100 µM in the assay on DU-145; 6.08 µM in the assay with MDA-MB-231; over 100 µM in assay [1]; over 100 µM in assay [2]; 10.2 µM in assay [3]. The concentration for half-maximal inhibition (IC50) with SNB-75 is 13.4 µM; with MDA-MB-435 it was 11 µM; in assay [4], 8.56 µM; in assay [5], 3.72 µM; in the assay with C6, over 100 µM.
For the compound `CC1(C)O[C@@H]2[C@H](O1)[C@@H](O)[P@@](=O)(c1ccccc1)O[C@@H]2[C@H]1COC(C)(C)O1`, the half-inhibitory concentration (IC50) was 0.77 µM in the assay on A-431; over 100 µM with DU-145; 5.6 µM with MDA-MB-231; over 100 µM in assay [1]; over 100 µM in assay [2]; 10.4 µM in assay [3]. In addition, the IC50 in the assay with SNB-75 was 16.1 µM; in the assay with MDA-MB-435 it was 11.6 µM; in assay [4], 11.4 µM; in assay [5], 5.81 µM; in the assay on C6, over 100 µM.
As to `CCCC[P@@]1(=O)O[C@H]([C@H]2COC(C)(C)O2)[C@@H]2OC(C)(C)O[C@@H]2[C@@H]1O`, the IC50 in the assay with A-431 is 0.55 µM; in the assay with DU-145 it was over 100 µM; in the assay with MDA-MB-231 it was over 100 µM; in [1], over 100 µM; in assay [2] it was over 100 µM; in assay [3] it was over 100 µM. Further, the IC50 is 6.21 µM in the assay with SNB-75; over 100 µM with MDA-MB-435; 6.12 µM in assay [4]; 2.88 µM in assay [5]; 8.62 µM with C6.
As to `CC(=O)O[C@H]1[C@H]2OC(C)(C)O[C@H]2[C@@H]([C@H]2COC(C)(C)O2)O[P@]1(=O)c1ccccc1`, the IC50 (with A-431; in the assay with DU-145; in the assay on MDA-MB-231; in [1]; in assay [2]; in assay [3]) was over 100 µM throughout. For the same compound, the IC50 in the assay with SNB-75 was 1.37 µM; in the assay on MDA-MB-435, over 100 µM; in [4], 8.76 µM; in [5], 3.62 µM; in the assay with C6, 10.2 µM.
As to `CC1(C)O[C@H]2[C@@H]([C@H]3COC(C)(C)O3)O[P@](=O)(c3ccccc3)[C@@H](OC(=O)c3ccccc3)[C@H]2O1`, the half-inhibitory concentration (IC50) in the assay with A-431 is 4.35 µM; in the assay with DU-145, over 100 µM; with MDA-MB-231 it was 1.16 µM; in assay [1] it was over 100 µM; in [2], over 100 µM; in assay [3], 13.5 µM. Moreover, the 50% inhibitory concentration (IC50) worked out at 9.54 µM with SNB-75; 0.66 µM in the assay with MDA-MB-435; 3.22 µM in assay [4]; 1.93 µM in [5]; 8.51 µM in the assay with C6.
As for `CC1(C)O[C@H]2[C@@H]([C@H]3COC(C)(C)O3)O[P@](=O)(c3ccccc3)[C@@H](OS(C)(=O)=O)[C@H]2O1`, the IC50 is 4.85 µM in the assay on A-431; over 100 µM in the assay on DU-145; 3.45 µM in the assay with MDA-MB-231; over 100 µM in assay [1]; 24 µM in assay [2]; 2.08 µM in [3]. Besides, the IC50 with SNB-75 is 6.28 µM; with MDA-MB-435, 1.96 µM; in [4], 6.81 µM; in assay [5], 2.71 µM; in the assay on C6, 1.11 µM.
On to `Cc1ccc(S(=O)(=O)O[C@H]2[C@H]3OC(C)(C)O[C@H]3[C@@H]([C@H]3COC(C)(C)O3)O[P@]2(=O)c2ccccc2)cc1`, for which the concentration for half-maximal inhibition (IC50) is 4.44 µM in the assay on A-431; over 100 µM in the assay with DU-145; 2.66 µM in the assay on MDA-MB-231; over 100 µM in assay [1]; over 100 µM in [2]; 1.64 µM in assay [3]. The IC50 was determined as 9.42 µM with SNB-75; 4.02 µM in the assay on MDA-MB-435; 5.41 µM in assay [4]; 2.8 µM in assay [5]; 6.99 µM with C6.
In the case of `CC1(C)O[C@H]2[C@@H]([C@H]3COC(C)(C)O3)O[P@](=O)(c3ccccc3)[C@@H](Oc3ccc([N+](=O)[O-])cc3)[C@H]2O1`, the IC50 in the assay with A-431 was 2.02 µM; with DU-145 it was over 100 µM; with MDA-MB-231 it was over 100 µM; in [1], over 100 µM; in assay [2], over 100 µM; in assay [3], over 100 µM. In addition, the IC50 is 3.11 µM in the assay with SNB-75; over 100 µM in the assay on MDA-MB-435; 3.91 µM in assay [4]; 2.07 µM in [5]; 31.4 µM in the assay on C6.
For `CC1(C)O[C@H]2[C@@H]([C@H]3COC(C)(C)O3)O[P@](=O)(c3ccccc3)[C@@H](Oc3ccc([N+](=O)[O-])c([N+](=O)[O-])c3)[C@H]2O1`, the IC50 was 0.84 µM with A-431; over 100 µM in the assay with DU-145; 6.35 µM with MDA-MB-231; over 100 µM in [1]; 23.8 µM in [2]; 2.59 µM in assay [3]. For the same compound, the half-inhibitory concentration (IC50) with SNB-75 was determined as 6.99 µM; with MDA-MB-435, 2.66 µM; in assay [4], 2.87 µM; in assay [5] it was 1.93 µM; with C6, 9.44 µM.
For the compound `CC1(C)O[C@H]2[C@@H]([C@H]3COC(C)(C)O3)O[P@](=O)(c3ccccc3)[C@@H](Oc3ccc(N)cc3)[C@H]2O1`, the half-maximal inhibitory concentration (IC50) in the assay with A-431 is over 100 µM; in the assay on DU-145, over 100 µM; with MDA-MB-231, 4.82 µM; in [1], over 100 µM; in assay [2], 23.6 µM; in assay [3], 4.69 µM. Moreover, the half-maximal inhibitory concentration (IC50) with SNB-75 amounted to 6.23 µM; in the assay on MDA-MB-435, 3.36 µM; in [4] it was 2.98 µM; in assay [5], 1.77 µM; in the assay with C6 it was 9.35 µM.
As for `CC1(C)O[C@@H]2[C@H](O1)[C@@H](Nc1ccccc1)[P@](=O)(c1ccccc1)O[C@@H]2[C@H]1COC(C)(C)O1`, the IC50 in the assay on A-431 was 1.26 µM; in the assay with DU-145, over 100 µM; in the assay with MDA-MB-231, 3.83 µM; in assay [1] it was over 100 µM; in assay [2] it was 24.2 µM; in assay [3], 1.96 µM. The half-maximal inhibitory concentration (IC50) stood at 9.99 µM in the assay with SNB-75; 2.48 µM in the assay with MDA-MB-435; 2.68 µM in assay [4]; 1.82 µM in [5]; 10.3 µM in the assay on C6.
For the compound `Cc1ccc(N[C@@H]2[C@H]3OC(C)(C)O[C@H]3[C@@H]([C@H]3COC(C)(C)O3)O[P@@]2(=O)c2ccccc2)cc1`, the IC50 with A-431 was 4.67 µM; in the assay with DU-145, over 100 µM; in the assay on MDA-MB-231, 3.72 µM; in assay [1], over 100 µM; in [2], 23.6 µM; in assay [3] it was 2.02 µM. In addition, the half-inhibitory concentration (IC50) with SNB-75 amounted to 5.37 µM; with MDA-MB-435, 2.65 µM; in assay [4] it was 5.55 µM; in assay [5], 2.8 µM; in the assay on C6, 5.5 µM.
Turning to `CC1(C)O[C@@H]2[C@H](O1)[C@@H](NCc1ccccc1)[P@](=O)(c1ccccc1)O[C@@H]2[C@H]1COC(C)(C)O1`, the half-maximal inhibitory concentration (IC50) was 4.7 µM in the assay with A-431; over 100 µM in the assay on DU-145; 4.17 µM in the assay on MDA-MB-231; over 100 µM in assay [1]; 23.8 µM in assay [2]; 2.05 µM in assay [3]. Also, the half-inhibitory concentration (IC50) in the assay on SNB-75 came to 5.16 µM; in the assay with MDA-MB-435 it was 3.99 µM; in assay [4], 2.79 µM; in [5], 4.62 µM; in the assay on C6 it was 14.8 µM.
With `CC1(C)O[C@@H]2[C@H](O1)[C@@H](N)[P@](=O)(c1ccccc1)O[C@@H]2[C@H]1COC(C)(C)O1`, the half-maximal inhibitory concentration (IC50) was over 100 µM with A-431; over 100 µM with DU-145; 4.15 µM with MDA-MB-231; over 100 µM in assay [1]; 16.3 µM in [2]; 1.02 µM in assay [3]. For the same compound, the IC50 in the assay with SNB-75 stood at 2.96 µM; in the assay on MDA-MB-435, 1.16 µM; in [4], 1.37 µM; in assay [5], 1.29 µM; in the assay with C6, 24.4 µM.
In the case of `CC(=O)N[C@@H]1[C@H]2OC(C)(C)O[C@H]2[C@@H]([C@H]2COC(C)(C)O2)O[P@@]1(=O)c1ccccc1`, the 50% inhibitory concentration (IC50) in the assay on A-431 was 0.13 µM; in the assay with DU-145 it was 31.2 µM; with MDA-MB-231, 23.2 µM; in assay [1], 36 µM; in assay [2], 21.9 µM; in assay [3], 14.9 µM. In addition, the IC50 stood at 0.65 µM in the assay with SNB-75; 9.61 µM in the assay on MDA-MB-435; 0.54 µM in [4]; 0.5 µM in assay [5]; 0.65 µM in the assay with C6.

Source of the values: ChEMBL document CHEMBL3352177, “C-glycoside mimetics inhibit glioma stem cell proliferation, migration, and invasion” (J Med Chem, 2014).
